Measured values published in ChEMBL document CHEMBL1250476, “Synthesis and antifungal evaluation of novel triazole derivatives as inhibitors of cytochrome P450 14alpha-demethylase” (2010).
Values after ≈ are worked out from the molar mass of the structure shown.

Tests used:
Format in all cases: functional
Kluyveromyces marxianus = test: Antifungal activity against Candida kefyr by micro-broth dilution method
Outline: (§1)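 MIC80 by broth microdilution in 96-well format following NCCLS. Compounds were dissolved in DMSO, serially diluted in growth medium, inoculated and incubated at 35 °C. The endpoint was the first well with about 80% growth reduction versus the drug-free well. Values are means of three replicate tests.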

Candida parapsilosis = test: Antifungal activity against Candida parapsilosis by micro-broth dilution method; conditions: Lodderomyces parapsilosis; outline: as §1
Candida albicans [1] = test: Antifungal activity against Candida albicans SC5314 after 24 hrs by micro-broth dilution method; conditions: SC5314, 24 h
Outline: (§2)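 Broth microdilution per NCCLS on Candida albicans. Compounds were dissolved in DMSO, serially diluted in growth medium, inoculated and incubated at 35 °C. Growth was read at 24 h, and MIC80 was taken as the first well with about 80% growth reduction relative to the drug-free control. Values are the mean of three replicates.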

Aspergillus fumigatus = test: Antifungal activity against Aspergillus fumigatus by micro-broth dilution method; outline: as §1
Candida tropicalis = test: Antifungal activity against Candida tropicalis by micro-broth dilution method; outline: as §1
Candida albicans [2] = test: Antifungal activity against Candida albicans Y0109 after 24 hrs by micro-broth dilution method; conditions: Y0109, 24 h; outline: as §2
Cryptococcus neoformans = test: Antifungal activity against Cryptococcus neoformans after 72 hrs by micro-broth dilution method
Outline: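 Cryptococcus neoformans tested by NCCLS micro-broth dilution. Compounds were dissolved in DMSO, serially diluted in medium, inoculated and incubated at 35 °C. MIC80 was read at 72 h as the first well showing approximately 80% growth reduction compared with the drug-free well. Values are the mean of three replicate tests.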

Trichophyton rubrum = test: Antifungal activity against Trichophyton rubrum by micro-broth dilution method; outline: as §1

CCCCCn1cc(CN(CC(O)(Cn2cncn2)c2ccc(F)cc2F)C2CC2)nn1 (centres undefined)
MIC (Kluyveromyces marxianus): 0.25 µg/mL (≈ 0.561 µM)
MIC (Candida parapsilosis): 0.5 µg/mL (≈ 1.12 µM)
MIC (Candida albicans [1]): < 0.125 µg/mL
MIC (Aspergillus fumigatus): > 64 µg/mL
MIC (Candida tropicalis): 0.25 µg/mL (≈ 0.561 µM)
MIC (Candida albicans [2]): 0.0625 µg/mL (≈ 0.14 µM)
MIC (Cryptococcus neoformans): 32 µg/mL (≈ 71.8 µM)
MIC (Trichophyton rubrum): < 0.125 µg/mL

OC(CN(Cc1cn(C2CCCCC2)nn1)C1CC1)(Cn1cncn1)c1ccc(F)cc1F (centres undefined)
MIC (Kluyveromyces marxianus): 0.25 µg/mL (≈ 0.546 µM)
MIC (Candida parapsilosis): 1 µg/mL (≈ 2.19 µM)
MIC (Candida albicans [1]): 4 µg/mL (≈ 8.74 µM)
MIC (Aspergillus fumigatus): 32 µg/mL (≈ 69.9 µM)
MIC (Candida tropicalis): 1 µg/mL (≈ 2.19 µM)
MIC (Candida albicans [2]): 0.0625 µg/mL (≈ 0.137 µM)
MIC (Cryptococcus neoformans): 2 µg/mL (≈ 4.37 µM)
MIC (Trichophyton rubrum): 2 µg/mL (≈ 4.37 µM)

Cc1ccc(Cn2cc(CN(CC(O)(Cn3cncn3)c3ccc(F)cc3F)C3CC3)nn2)cc1 (centres undefined)
MIC (Kluyveromyces marxianus): 0.0156 µg/mL (≈ 0.0325 µM)
MIC (Candida parapsilosis): < 0.125 µg/mL
MIC (Candida albicans [1]): < 0.125 µg/mL
MIC (Aspergillus fumigatus): 64 µg/mL (≈ 133 µM)
MIC (Candida tropicalis): < 0.125 µg/mL
MIC (Candida albicans [2]): 0.0156 µg/mL (≈ 0.0325 µM)
MIC (Cryptococcus neoformans): 1 µg/mL (≈ 2.09 µM)
MIC (Trichophyton rubrum): < 0.125 µg/mL

O=[N+]([O-])c1ccccc1Cn1cc(CN(CC(O)(Cn2cncn2)c2ccc(F)cc2F)C2CC2)nn1 (centres undefined)
MIC (Kluyveromyces marxianus): 0.0625 µg/mL (≈ 0.122 µM)
MIC (Candida parapsilosis): 4 µg/mL (≈ 7.84 µM)
MIC (Candida albicans [1]): 16 µg/mL (≈ 31.3 µM)
MIC (Aspergillus fumigatus): > 64 µg/mL
MIC (Candida tropicalis): 4 µg/mL (≈ 7.84 µM)
MIC (Candida albicans [2]): 0.0625 µg/mL (≈ 0.122 µM)
MIC (Cryptococcus neoformans): 64 µg/mL (≈ 125 µM)
MIC (Trichophyton rubrum): 4 µg/mL (≈ 7.84 µM)

O=[N+]([O-])c1cccc(Cn2cc(CN(CC(O)(Cn3cncn3)c3ccc(F)cc3F)C3CC3)nn2)c1 (centres undefined)
MIC (Kluyveromyces marxianus): 0.0156 µg/mL (≈ 0.0306 µM)
MIC (Candida parapsilosis): 8 µg/mL (≈ 15.7 µM)
MIC (Candida albicans [1]): 4 µg/mL (≈ 7.84 µM)
MIC (Aspergillus fumigatus): > 64 µg/mL
MIC (Candida tropicalis): 4 µg/mL (≈ 7.84 µM)
MIC (Candida albicans [2]): 0.0625 µg/mL (≈ 0.122 µM)
MIC (Cryptococcus neoformans): 64 µg/mL (≈ 125 µM)
MIC (Trichophyton rubrum): 0.25 µg/mL (≈ 0.49 µM)

O=[N+]([O-])c1ccc(Cn2cc(CN(CC(O)(Cn3cncn3)c3ccc(F)cc3F)C3CC3)nn2)cc1 (centres undefined)
MIC (Kluyveromyces marxianus): 0.0039 µg/mL (≈ 0.00764 µM)
MIC (Candida parapsilosis): 1 µg/mL (≈ 1.96 µM)
MIC (Candida albicans [1]): < 0.125 µg/mL
MIC (Aspergillus fumigatus): > 64 µg/mL
MIC (Candida tropicalis): 0.25 µg/mL (≈ 0.49 µM)
MIC (Candida albicans [2]): 0.25 µg/mL (≈ 0.49 µM)
MIC (Cryptococcus neoformans): 16 µg/mL (≈ 31.3 µM)
MIC (Trichophyton rubrum): 0.5 µg/mL (≈ 0.979 µM)

N#Cc1ccccc1Cn1cc(CN(CC(O)(Cn2cncn2)c2ccc(F)cc2F)C2CC2)nn1 (centres undefined)
MIC (Kluyveromyces marxianus): 1 µg/mL (≈ 2.04 µM)
MIC (Candida parapsilosis): 2 µg/mL (≈ 4.08 µM)
MIC (Candida albicans [1]): 0.25 µg/mL (≈ 0.51 µM)
MIC (Aspergillus fumigatus): > 64 µg/mL
MIC (Candida tropicalis): 1 µg/mL (≈ 2.04 µM)
MIC (Candida albicans [2]): 16 µg/mL (≈ 32.6 µM)
MIC (Cryptococcus neoformans): 64 µg/mL (≈ 130 µM)
MIC (Trichophyton rubrum): 2 µg/mL (≈ 4.08 µM)

N#Cc1cccc(Cn2cc(CN(CC(O)(Cn3cncn3)c3ccc(F)cc3F)C3CC3)nn2)c1 (centres undefined)
MIC (Kluyveromyces marxianus): 1 µg/mL (≈ 2.04 µM)
MIC (Candida parapsilosis): 4 µg/mL (≈ 8.15 µM)
MIC (Candida albicans [1]): 4 µg/mL (≈ 8.15 µM)
MIC (Aspergillus fumigatus): > 64 µg/mL
MIC (Candida tropicalis): 1 µg/mL (≈ 2.04 µM)
MIC (Candida albicans [2]): 4 µg/mL (≈ 8.15 µM)
MIC (Cryptococcus neoformans): 64 µg/mL (≈ 130 µM)
MIC (Trichophyton rubrum): 4 µg/mL (≈ 8.15 µM)

N#Cc1ccc(Cn2cc(CN(CC(O)(Cn3cncn3)c3ccc(F)cc3F)C3CC3)nn2)cc1 (centres undefined)
MIC (Kluyveromyces marxianus): 1 µg/mL (≈ 2.04 µM)
MIC (Candida parapsilosis): 4 µg/mL (≈ 8.15 µM)
MIC (Candida albicans [1]): 1 µg/mL (≈ 2.04 µM)
MIC (Aspergillus fumigatus): > 64 µg/mL
MIC (Candida tropicalis): 4 µg/mL (≈ 8.15 µM)
MIC (Candida albicans [2]): 0.0625 µg/mL (≈ 0.127 µM)
MIC (Cryptococcus neoformans): 64 µg/mL (≈ 130 µM)
MIC (Trichophyton rubrum): 4 µg/mL (≈ 8.15 µM)

OC(CN(Cc1cn(Cc2c(Cl)cccc2Cl)nn1)C1CC1)(Cn1cncn1)c1ccc(F)cc1F (centres undefined)
MIC (Kluyveromyces marxianus): 0.25 µg/mL (≈ 0.468 µM)
MIC (Candida parapsilosis): 4 µg/mL (≈ 7.49 µM)
MIC (Candida albicans [1]): 4 µg/mL (≈ 7.49 µM)
MIC (Aspergillus fumigatus): > 64 µg/mL
MIC (Candida tropicalis): 4 µg/mL (≈ 7.49 µM)
MIC (Candida albicans [2]): 0.0625 µg/mL (≈ 0.117 µM)
MIC (Cryptococcus neoformans): 64 µg/mL (≈ 120 µM)
MIC (Trichophyton rubrum): 1 µg/mL (≈ 1.87 µM)

CCc1ccc(Cn2cc(CN(CC(O)(Cn3cncn3)c3ccc(F)cc3F)C3CC3)nn2)cc1 (centres undefined)
MIC (Kluyveromyces marxianus): 0.25 µg/mL (≈ 0.507 µM)
MIC (Candida parapsilosis): 4 µg/mL (≈ 8.1 µM)
MIC (Candida albicans [1]): 4 µg/mL (≈ 8.1 µM)
MIC (Aspergillus fumigatus): > 64 µg/mL
MIC (Candida tropicalis): 2 µg/mL (≈ 4.05 µM)
MIC (Candida albicans [2]): 0.25 µg/mL (≈ 0.507 µM)
MIC (Cryptococcus neoformans): 1 µg/mL (≈ 2.03 µM)
MIC (Trichophyton rubrum): 2 µg/mL (≈ 4.05 µM)

CC(C)(C)c1ccc(Cn2cc(CN(CC(O)(Cn3cncn3)c3ccc(F)cc3F)C3CC3)nn2)cc1 (centres undefined)
MIC (Kluyveromyces marxianus): 1 µg/mL (≈ 1.92 µM)
MIC (Candida parapsilosis): 0.25 µg/mL (≈ 0.479 µM)
MIC (Candida albicans [1]): 0.0625 µg/mL (≈ 0.12 µM)
MIC (Aspergillus fumigatus): > 64 µg/mL
MIC (Candida tropicalis): 16 µg/mL (≈ 30.7 µM)
MIC (Candida albicans [2]): < 0.125 µg/mL
MIC (Cryptococcus neoformans): 4 µg/mL (≈ 7.67 µM)
MIC (Trichophyton rubrum): 4 µg/mL (≈ 7.67 µM)

C[C@@H]1[C@H](O)[C@@H](C)/C=C/C=C/C=C/C=C/C=C/C=C/C=C/[C@H](O[C@@H]2O[C@H](C)[C@@H](O)[C@H](N)[C@@H]2O)C[C@@H]2O[C@](O)(C[C@@H](O)C[C@@H](O)[C@H](O)CC[C@@H](O)C[C@@H](O)CC(=O)O[C@H]1C)C[C@H](O)[C@H]2C(=O)O [AMPHOTERICIN B]
MIC (Kluyveromyces marxianus): 0.25 µg/mL (≈ 0.271 µM)
MIC (Candida parapsilosis): 0.125 µg/mL (≈ 0.135 µM)
MIC (Candida albicans [1]): 8 µg/mL (≈ 8.66 µM)
MIC (Aspergillus fumigatus): 32 µg/mL (≈ 34.6 µM)
MIC (Candida tropicalis): 0.25 µg/mL (≈ 0.271 µM)
MIC (Candida albicans [2]): 4 µg/mL (≈ 4.33 µM)
MIC (Cryptococcus neoformans): 4 µg/mL (≈ 4.33 µM)
MIC (Trichophyton rubrum): 1 µg/mL (≈ 1.08 µM)
